Measurements published in ChEMBL document CHEMBL1122871, “Monocyclic pteridine analogues. Inhibition of Escherichia coli dihydropteroate synthase by 6-amino-5-nitrosoisocytosines” (J Med Chem, 1985).

How the values were obtained:
[1] = biological target: T1, Dihydropteroate synthase (Escherichia coli K-12, UniProt P0AC13); experiment: (§1) In vitro inhibition of dihydropteroate synthase from Escherichia coli.; conditions: read-out: I50
T1 sequence (P0AC13 whole entry): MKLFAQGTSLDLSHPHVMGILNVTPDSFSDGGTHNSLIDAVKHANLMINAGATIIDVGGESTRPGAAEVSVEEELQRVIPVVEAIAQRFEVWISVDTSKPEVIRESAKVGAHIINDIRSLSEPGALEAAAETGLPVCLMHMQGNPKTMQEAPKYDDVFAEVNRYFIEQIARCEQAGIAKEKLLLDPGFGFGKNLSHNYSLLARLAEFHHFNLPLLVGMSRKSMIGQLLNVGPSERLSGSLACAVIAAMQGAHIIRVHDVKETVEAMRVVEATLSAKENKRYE
Summary of the method: (§2)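 Partially purified synthase from E. coli B. The assay used [14C]carboxy-p-aminobenzoic acid as substrate. Paper chromatography separated radiolabelled dihydropteroate from unreacted substrate. Results were given as the micromolar concentration giving 50% inhibition, or as percent inhibition at a stated concentration.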

[2] = biological target: T2, Dihydropteroate synthase (Escherichia coli K-12) (UniProt P0AC13); experiment: Kinetic constant for synthase inhibition
T2 sequence (whole entry): T1 sequence (P0AC13 whole entry)
Summary of the method: (§3)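 Kinetic runs varied either the pterin substrate or PABA across inhibitor levels. Velocity was nmol dihydropteroate formed in a 12-min incubation at 37 °C, plotted as double reciprocals. Data were computer-fitted to competitive or noncompetitive inhibition models and statistically tested for fit to each model.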

[3] = biological target: T2, Dihydropteroate synthase (Escherichia coli K-12); experiment: as §1; parameters: concentration or dose not given beside the values; conditions: concentration not given here; summary of the method: as §2
[4] = biological target: T2, Dihydropteroate synthase (Escherichia coli K-12); experiment: In vitro percent inhibition of dihydropteroate synthase from Escherichia coli at 20 uM; summary of the method: as §2
[5] = biological target: T1, Dihydropteroate synthase; experiment: Inhibitory activity against binding of para-aminobenzoic acid to synthase; conditions: read-out: I50; summary of the method: as §3

Row | IC50 [1] | Compound | other results
1 | 5.8 µM | Nc1nc(N)c(N=O)c(=O)[nH]1 | 
2 | 197 µM | CCN(CC)c1nc(N)nc(O)c1N=O | 
3 | 7.8 µM | Nc1nc(O)c(N=O)c(NCCCc2ccccc2)n1 | 
4 | 2.8 µM | CNc1nc(N)[nH]c(=O)c1[N+](=O)[O-] | 
5 | 4.2 µM | Nc1nc(O)c(N=O)c(NCCc2ccccc2)n1 | 
6 | > 100 µM | Nc1nc(O)c(C=O)c(NCCCCc2ccccc2)n1 | inhibition [3]: < 10%
7 | 2.5 µM | Nc1nc(O)c(N=O)c(NCCCCc2ccccc2)n1 | 
8 | > 110 µM | CNc1cc(O)nc(N)n1 | inhibition [3]: < 10%
9 | 5.9 µM | Nc1nc(O)c(N=O)c(NCCCCCc2ccccc2)n1 | 

Continued, molecule first:

Row | Compound | IC50 [1] | other results
10 | CCNc1nc(N)nc(O)c1N=O | 11 µM | 
11 | CC(C)Nc1nc(N)nc(O)c1N=O | 208 µM | 
12 | Nc1nc(O)c(N=O)c(NCc2ccccc2)n1 | 12.9 µM | 
13 | Nc1nc(O)c(N=O)c(NCCCO)n1 | 35 µM | 
14 | Nc1nc(O)c(N=O)c(NCCCOc2ccccc2)n1 | 3.7 µM | Kis [2]: 0.69 µM
15 | Nc1nccc(O)n1 | > 500 µM | inhibition [3]: < 10%
16 | Nc1nc(O)c(N=O)c(NCCCS(=O)(=O)c2ccccc2)n1 | 18 µM | 
17 | CSc1nc(N)nc(O)c1N=O |  | inhibition [4]: 17%
18 | Cc1cc(NS(=O)(=O)c2ccc(N)cc2)no1 [SULFAMETHOXAZOLE] | 4.7 µM | 
19 | N#Cc1c(O)nc(N)nc1NCCCCc1ccccc1 | 290 µM | 
20 | CNc1nc(N)nc(O)c1N=O | 1.6 µM | Kis [2]: 0.085 µM
21 | Nc1nc(O)c(N=O)c(NCCCCCCCc2ccccc2)n1 | 1.4 µM | IC50 [5]: 1.4 µM
22 | CNc1nc(N)nc(O)c1C=O | > 300 µM | inhibition [3]: < 10%
23 | Nc1ccc(S(=O)(=O)Nc2nccs2)cc1 [SULFATHIAZOLE] | 2.5 µM | 
24 | Nc1nc(O)c(N=O)c(Nc2ccccc2)n1 | > 100 µM | inhibition [3]: < 10%
25 | Nc1nc(O)c([N+](=O)[O-])c(NCCCCc2ccccc2)n1 | 21 µM | 
26 | Nc1nc(O)c(N=O)c(O)n1 | > 200 µM | inhibition [3]: < 10%
27 | Nc1nc(O)c(N=O)c(NCCCCCCc2ccccc2)n1 | 9 µM | 
